Data set [1] deals with T1, Estrogen receptor (Homo sapiens) (UniProt P03372).
T1 sequence (whole entry): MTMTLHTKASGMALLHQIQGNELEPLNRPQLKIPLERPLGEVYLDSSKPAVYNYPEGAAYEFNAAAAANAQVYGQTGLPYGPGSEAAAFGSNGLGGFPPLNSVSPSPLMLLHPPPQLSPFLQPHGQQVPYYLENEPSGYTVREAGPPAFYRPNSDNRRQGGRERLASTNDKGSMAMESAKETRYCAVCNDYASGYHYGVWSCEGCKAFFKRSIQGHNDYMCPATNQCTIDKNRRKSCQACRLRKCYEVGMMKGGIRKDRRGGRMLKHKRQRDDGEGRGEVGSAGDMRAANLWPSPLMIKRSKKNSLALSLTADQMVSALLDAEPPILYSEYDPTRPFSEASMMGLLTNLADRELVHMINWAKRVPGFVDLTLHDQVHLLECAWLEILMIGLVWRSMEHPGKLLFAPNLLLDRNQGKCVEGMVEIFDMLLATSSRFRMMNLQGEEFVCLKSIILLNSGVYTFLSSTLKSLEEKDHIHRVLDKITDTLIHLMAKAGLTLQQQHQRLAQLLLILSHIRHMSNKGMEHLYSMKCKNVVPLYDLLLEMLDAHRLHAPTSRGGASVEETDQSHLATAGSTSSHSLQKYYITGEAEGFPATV
Briefly: Inhibition of ERalpha in human MCF7 cells assessed as downregulation of 17beta-estradiol-mediated pS2 mRNA expression at 5 uM preincubated for 4 hrs followed by 17beta-estradiol addition measured after 16 hrs by quantitative RT-PCR analysis. Format: cell-based. The procedure, abridged: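 MCF-7 cells hormone-depleted 72 h in phenol red-free DMEM with 5% charcoal-treated serum, given peptides or DMSO for 4 h, then 100 nM 17β-estradiol or DMSO for 16 h. pS2 mRNA measured by quantitative RT-PCR, normalized to β-actin. Three independent experiments, mean ± SEM.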

The subject of data set [2] is MCF7. Nature of the data set: Cytotoxicity against human MCF7 cells assessed as cell viability at 20 uM after 24 hrs by MTT assay. Format: functional. Particulars: MCF7, 24 h, read-out: Activity. A general note: Tetrazolium assays rely on reduction of a dye to a coloured formazan, in cell work by metabolically active cells.
In data set [3] the test system is MCF7. Nature of the data set: Cytotoxicity against human MCF7 cells assessed as reduction in cell viability at 5 uM after 24 hrs by MTT assay relative to control. Particulars: mcf7, 24 h. The format is cell-based.
Another data set has as its system MDA-MB-231. Nature of the data set: Cytotoxicity against human MDA-MB-231 cells assessed as reduction in cell viability up to 40 uM after 24 hrs by MTT assay. Format: functional, cell-based. A digest of the protocol: (§1)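 MTT read-out. 5000−10000 cells/well seeded overnight in their own medium: MCF7 and MCF10A in DMEM with phenol red, 10% FBS, 37 °C, 5% CO2; T47D in RPMI1640 with insulin and 10% FBS; MDA-MB-231 in L-15, 10% FBS, no CO2. Serial peptide dilutions or DMSO for 20 h at 37 °C, then MTT 4 h more; formazan in DMSO, A570.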

In another data set the test system is T47D. Nature of the data set: Cytotoxicity against human T47D cells assessed as reduction in cell viability up to 40 uM after 24 hrs by MTT assay. The format is functional, cell-based. A digest of the protocol:
as §1

In data set [4] the target is T1, Estrogen receptor (Homo sapiens). Briefly: Inhibition of recombinant human GFP-fused ERalpha LBD (301 to 553 residues) expressed in human […] cells assessed as downregulation of 17beta-estradiol-induced transcription at 5 uM preincubated for 4 hrs followed by E2 addition measured after 20 hrs by dual luciferase reporter gene assay. Format: cell-based. The procedure, abridged: (§2)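 U2OS cells in phenol red-free DMEM with 10% charcoal-stripped FBS, transfected 4 h with pEGFP-C1-ERα, 3XERE firefly luciferase reporter and pRL-TK Renilla plasmids. Peptides for 4 h, then 10 nM E2 or DMSO for 20 h. Lysates read by dual-luciferase; firefly normalized to Renilla, then to DMSO-treated control. SEM from more than two independent experiments.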
On the technique in general: A reporter such as luciferase makes a cellular process visible.

Data set [5] has as its system MCF7. Briefly: Cytotoxicity against human MCF7 cells assessed as reduction in cell viability at 1 uM after 24 hrs by MTT assay relative to control. Format: cell-based. Particulars: mcf7, 24 h.
For the next data set, the system named is MCF-10A. Nature of the data set: Cytotoxicity against human MCF10A cells assessed as reduction in cell viability up to 40 uM after 24 hrs by MTT assay. The format is cell-based. A digest of the protocol: as §1
In data set [6] the target is T1, Estrogen receptor (Homo sapiens). Briefly: Inhibition of recombinant human GFP-fused ERalpha LBD (301 to 553 residues) expressed in human […] cells assessed as downregulation of 17beta-estradiol-induced transcription at 5 uM preincubated for 4 hrs followed by E2 addition measured after 20 hrs in presence of tamoxifen by dual luciferase reporter gene assay. The format is cell-based. The procedure, abridged: as §2

The test system of data set [7] is MCF7. Briefly: Cytotoxicity against human MCF7 cells assessed as reduction in cell viability after 24 hrs by MTT assay. The format is functional, cell-based. A digest of the protocol:
as §1

Molecules are shown by their SMILES. Activity calls are given as the source filed them. No cut-off for these calls is given here. Where only a bound is given, the exact number is not on record here.

Turning to `CC[C@H](C)[C@@H]1NC(=O)C[C@H](NC(=O)[C@H](CCCNC(=N)N)NC(=O)CCNC(=O)[C@H](Cc2c[nH]c3ccccc23)NC(C)=O)C(=O)NCC(C(=O)N[C@@H](CCCNC(=N)N)C(=O)NC(CC(C)(C)C)C(=O)NC(CC(C)(C)C)C(=O)N[C@@H](CCC(N)=O)C(N)=O)NC(=O)C(CC(C)(C)C)NC1=O` (stereo partly specified), the inhibition result in [1], in [4] and in data set [6] was “Active” throughout. The viability at 20 µM with MCF7 [2] was found to be 14%. Besides, the Activity in the data set on MCF7 [3] was under 20%; with MCF7 [5], under 20%; with MCF-10A, “Non-Toxic”; with MCF7 [7], “Dose-dependent effect”. Besides, the result in the data set on MDA-MB-231 was inactive. Further, the result in the data set with T47D was Active. Also, the IC50 in the data set on MCF7 [7] (MCF7, 24 h) was found to be 12 µM.

As a reminder, the IC50 is the concentration that inhibits the measured activity by half.

(Values after ChEMBL document CHEMBL4017549, “Structural Basis of Inhibition of ERα-Coactivator Interaction by High-Affinity N-Terminus Isoaspartic Acid Tethered Helical Peptides” (J Med Chem, 2017).)
